In test [1] the target is T1, Peroxisome proliferator-activated receptor alpha (Homo sapiens) (UniProt Q07869).
T1 sequence (whole entry): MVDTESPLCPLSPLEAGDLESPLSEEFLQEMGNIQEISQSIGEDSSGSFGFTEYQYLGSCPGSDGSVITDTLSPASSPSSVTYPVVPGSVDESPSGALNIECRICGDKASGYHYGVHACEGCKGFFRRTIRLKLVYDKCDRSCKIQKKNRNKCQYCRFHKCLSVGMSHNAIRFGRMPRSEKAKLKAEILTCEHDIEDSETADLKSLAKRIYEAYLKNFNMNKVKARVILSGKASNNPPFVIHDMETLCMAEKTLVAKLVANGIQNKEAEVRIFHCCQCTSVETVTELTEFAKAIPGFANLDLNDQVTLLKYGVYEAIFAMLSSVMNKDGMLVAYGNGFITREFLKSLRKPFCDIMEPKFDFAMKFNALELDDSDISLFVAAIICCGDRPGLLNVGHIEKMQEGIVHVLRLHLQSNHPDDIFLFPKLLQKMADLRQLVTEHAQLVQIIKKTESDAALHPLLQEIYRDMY
The experiment in a line: (§1) Activity at PPARalpha by luciferase reporter gene transactivation assay in COS7 cells. It is filed as functional, cell-based. The conditions noted are these: COS-7.

The target of test [2] is T2, Peroxisome proliferator-activated receptor delta (Homo sapiens) (UniProt Q03181).
T2 sequence (whole entry): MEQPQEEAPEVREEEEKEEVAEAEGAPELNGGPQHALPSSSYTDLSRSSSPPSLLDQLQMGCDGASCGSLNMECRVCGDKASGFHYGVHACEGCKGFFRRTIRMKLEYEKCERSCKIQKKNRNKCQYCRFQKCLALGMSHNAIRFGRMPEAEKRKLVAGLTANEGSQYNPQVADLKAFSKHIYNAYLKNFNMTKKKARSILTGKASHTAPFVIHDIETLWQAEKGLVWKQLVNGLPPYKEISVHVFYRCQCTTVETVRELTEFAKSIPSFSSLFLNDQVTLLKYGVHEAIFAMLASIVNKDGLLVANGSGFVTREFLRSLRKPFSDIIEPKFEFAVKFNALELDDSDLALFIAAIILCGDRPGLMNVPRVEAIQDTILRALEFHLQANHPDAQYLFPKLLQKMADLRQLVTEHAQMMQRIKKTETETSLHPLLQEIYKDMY
The experiment in a line: (§2) Activity at PPARbeta/delta by luciferase reporter gene transactivation assay in COS7 cells. Format: functional, cell-based. The conditions noted are these: COS-7.

For test [3], the target named is T1, Peroxisome proliferator-activated receptor alpha (Homo sapiens). The experiment in a line: Activity at PPARalpha by luciferase reporter gene transactivation assay in COS7 cells relative to WY-14643 at 10 uM. The conditions noted are these: COS-7. Format: functional, cell-based. In a few lines: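 Cos-7 cells were transiently transfected, using PEI in OptiMEM for 3 h at 37 °C, with the pG5-TK-pGL3 luciferase reporter, pGAL4hPPARa (Gal4 DBD–human PPARα LBD) and pCMV-β-galactosidase. Cells were reseeded in 96-well plates and treated for 16 h in DMEM with 0.2% FCS at 10 µM–10 nM. Luciferase was normalized to β-galactosidase, and maximal activity was expressed versus the WY14.643 positive control. Experiments were run at least three times.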
In general terms: In a reporter assay the amount or activity of a reporter protein is the signal.

The species entered for a further test is Homo sapiens. The experiment in a line: Selectivity for human PPARdelta over human PPARalpha. The method in brief: (§3)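 The selectivity ratio is taken from EC50 values measured in Cos-7 cells transiently transfected with the pG5-TK-pGL3 luciferase reporter plus Gal4 DBD–human PPARβ/δ, PPARα or PPARγ LBD chimeras and β-galactosidase control. Cells were treated for 16 h in 0.2% FCS DMEM at 10 µM–10 nM. EC50s were fitted from β-gal-normalized luciferase and are means of three experiments.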

The target in test [4] is T3, Peroxisome proliferator-activated receptor alpha (Homo sapiens, UniProt Q07869).
T3 sequence (Q07869 whole entry): T1 sequence (whole entry)
Described as §1. Format: functional, cell-based, COS-7.

The target of test [5] is T4, Peroxisome proliferator-activated receptor delta (Homo sapiens, UniProt Q03181).
T4 sequence (Q03181 whole entry): T2 sequence (whole entry)
The description is as §2. Format: functional, cell-based, COS-7.

For test [6], the target named is T5, Peroxisome proliferator-activated receptor gamma (Homo sapiens, UniProt P37231).
T5 sequence (P37231 whole entry): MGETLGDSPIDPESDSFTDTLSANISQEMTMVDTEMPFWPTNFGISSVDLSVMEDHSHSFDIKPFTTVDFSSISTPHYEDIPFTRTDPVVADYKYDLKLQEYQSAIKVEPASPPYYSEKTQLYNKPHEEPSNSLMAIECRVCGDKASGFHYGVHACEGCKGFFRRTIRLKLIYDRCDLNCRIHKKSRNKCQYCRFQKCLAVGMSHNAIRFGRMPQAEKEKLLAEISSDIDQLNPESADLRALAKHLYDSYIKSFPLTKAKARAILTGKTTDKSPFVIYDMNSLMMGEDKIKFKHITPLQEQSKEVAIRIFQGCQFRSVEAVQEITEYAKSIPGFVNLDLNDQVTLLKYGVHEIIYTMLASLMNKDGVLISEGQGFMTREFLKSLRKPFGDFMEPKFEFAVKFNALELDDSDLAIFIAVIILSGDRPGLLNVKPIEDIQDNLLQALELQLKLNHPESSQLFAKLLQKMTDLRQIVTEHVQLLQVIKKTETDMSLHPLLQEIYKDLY
The experiment in a line: Activity at PPARgamma by luciferase reporter gene transactivation assay in COS7 cells. It is filed as functional, cell-based, COS-7.

The target of test [7] is PPAR delta/gamma (Homo sapiens) (UniProt P37231+Q03181). The experiment in a line: Selectivity for human PPARdelta over human PPARgamma. Format: protein assay. In a few lines: as §3

Active and inactive are the calls of the source. The calls are words filed in the database; no cut-off is given here. Some results are limits rather than exact numbers.

One may read the EC50 as the concentration needed to bring the measured effect to its halfway point. A higher EC50 goes with a less potent agent.

Consider `CC(=O)c1ccc(OCCCOc2ccc(OCC(=O)O)cc2)cc1`, for which the outcome in test [1] and in test [2] was inactive.

As for `CCCc1cc(C(F)(F)F)ncc1OCCCOc1ccc(OCC(=O)O)c(C)c1`, the Activity in test [3] is 136%. In addition, in the test listed under Homo sapiens, the Selectivity ratio is over 100. For the same compound, the EC50 in test [4] amounted to 1330 nM; in test [5] it was 15 nM; in test [6] it was 1580 nM.

Take `CCCc1c(OCCCOc2ccc(OCC(=O)OC)cc2)ccc(C(C)=O)c1O`: in test [3], the Activity is 32%. In addition, the figures for the concentration giving a half-maximal response (EC50) in test [4], in test [5] and in test [6] were 1070 nM, 457 nM and 288 nM, respectively.

In turn, `CCCc1cc(C(F)(F)F)ccc1OCCCOc1ccc(OCC(=O)OC)cc1` came in with an Activity in test [3] of 49%. In addition, the EC50 in test [4] is 1400 nM; in test [5] it was 98 nM; in test [6] it was 1190 nM.

Turning to `COC(=O)COc1ccc(OCCCOc2cccc(O)c2)cc1`, the result in test [1] and in test [2] was inactive.

Regarding `CCCc1cc(C(F)(F)F)ccc1OCCCOc1ccc(OCC(=O)OC)c(C)c1`, in test [3], the Activity came out at 85%. Moreover, the EC50 in test [4] came out at 1010 nM; in test [5] it was 16 nM; in test [6], 1260 nM.

On to `CCCc1c(OCCCOc2ccc(OCC(=O)OC)cc2)cnc(C(C)=O)c1O`, for which the Activity in test [3] worked out at 64%. In addition, the EC50 in test [4] worked out at 8390 nM; in test [5], 82 nM; in test [6], 757 nM.

On to `CCCc1c(OCCCOc2ccc(OCC(=O)O)cc2)ccc(C(C)=O)c1O`, for which the Selectivity ratio in the test listed under Homo sapiens turned out to be 8; in test [7] it was 15. In addition, the figures for the EC50 in test [4], in test [5] and in test [6] were 977 nM, 125 nM and 1820 nM, respectively.

Take `CCCc1ccccc1OCCCOc1ccc(OCC(=O)OC)cc1`: in test [1], the result was inactive. The response in test [5] was half-maximal at 1050 nM (EC50).

As to `CC(=O)c1ccc(OCCCOc2ccc(OCC(=O)O)cc2)cc1O`, in test [1], the result was inactive. Also, the response in test [5] was half-maximal at 10000 nM (EC50).

Regarding `Cc1cc(SCc2sc(-c3ccc(C(F)(F)F)cc3)nc2C)ccc1OCC(=O)O`, the Activity in test [3] is 452%.

Turning to `CCCc1cc(C(F)(F)F)ccc1OCCCOc1ccc(OCC(=O)O)c(C)c1`, in test [3], the Activity is 40%. Also, the EC50 in test [4] worked out at 103 nM; in test [5] it was 7 nM; in test [6], 153 nM.

The record behind these values is ChEMBL document CHEMBL1146916, “Studies towards the conception of new selective PPARbeta/delta ligands” (Bioorg Med Chem Lett, 2006).
